# Source: PubChem BioAssay
# The list shows a part of the results. Values without a mark were called inactive. Activity calls are given as the source filed them. Rule as the data show it, unless noted: active = inhibition above about 13%; inactive = the rest.
# Experiments:
# [1] = biological target: (Lyso)-N-acylphosphatidylethanolamine lipase (Mus musculus) (UniProt Q8VD66); assay: mouse ABHD4 hydrolase blockers, triplicate – biochemical, fluorescence polarization, confirmation (AID 720658;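 active = mean inhibition across replicates above the hit cutoff set in the primary screen, cut at about 30% in these data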;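 also: 0% = wild-type ABHD4 with DMSO and 100% = catalytically dead S159A mutant with DMSO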); conditions: purified mABHD4, FP-Rh probe fluorescence polarization; at 8.92 µM; active compounds read high
# Outline: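 Material: Wild-type mouse ABHD4 | Compound: Single nominal compound dose 8.92 µM, 0.89% DMSO final | Measured by: Fluorescence polarization, excitation 525 nm, emission 598 nm | Incubation: 45 min compound pretreatment plus 60 min FP-Rh labeling, 25 °C | Measure: Percent inhibition scaled between wild-type DMSO and S159A mutant wells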
# [2] = VP16-driven transactivation reporter suppression – cell-based, luminescence, HEK293, counter-screen for COUP-TFII antagonist project (AID 687007); conditions: HEK293 Gal4-VP16 luciferase reporter, at 8.5 µM, active compounds read high
# [3] = biological target: COUP transcription factor 2 (Homo sapiens) (UniProt P24468); assay: retest of COUP-TFII reporter suppressors – cell-based, luciferase reporter, HEK293, triplicate, confirmation (AID 687008;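 active = mean inhibition over three repeats above a set limit taken from the earlier primary screen, cut at about 38% in these data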;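 also: 100% = cells given the luciferase reporter alone without the COUP-TF2 vector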); conditions: HEK293 NGFI-A luciferase reporter, luminescence; at 8.5 µM; active compounds read high
# [4] = BSA probe fluorescence interference – biochemical, TAMRA-labeled BSA, counter-screen for TCR-CD3 interaction inhibitor project (AID 652035; in the data active = inhibition above about 23%;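 also: 0% = buffer low control and 100% = reference high control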); conditions: TAMRA-labeled BSA probe fluorescence counterscreen; at 9.4 µM; active compounds read high
# [5] = tested on: T-cell receptor (TCR)-CD3 interaction, human; assay: blockers of TCR binding to CD3 – biochemical, fluorescence, TAMRA-labeled TCR probe, confirmation (AID 652036; in the data active = inhibition above about 19%); conditions: TAMRA-labeled TCR probe fluorescence binding assay; at 9.4 µM; active compounds read high
# [6] = tested on: DAF-12 nuclear receptor (Heterodera glycines), GAL4-LBD fusion; assay: hgDAF-12 GAL4 fusion reporter activation, retest – cell-based, luminescence, HEK293, GAL4-LBD fusion, confirmation (AID 743050;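 active = mean activation over triplicate wells above the hit cutoff derived from the earlier primary screen, cut at about 11% in these data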;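 also: 0% = DMSO low control and 100% = 2 mM sodium butyrate high control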); conditions: HEK293 GAL4-hgDAF12 luciferase reporter, agonist mode; at 6.8 µM; active compounds read high; percent of butyrate response
# [7] = biological target: Oxysterols receptor LXR-beta (Homo sapiens) (UniProt P55055); assay: nonspecific reporter activation via LXR – cell-based, luminescence, HEK293, H. glycines campaign, counter-screen for hgDAF-12 agonist project, confirmation (AID 743051;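 active = mean activation of the triplicate above a set limit carried over from the primary screen, none filed active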); conditions: HEK293 Gal4-LXR luciferase reporter, 24 h; at 6.8 µM; active compounds read high
# Outline: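 Test system: HEK293 cells with Gal4-LXR and tk-luc reporter | Incubation: 24 h exposure, 37 °C | Signal: One-Glo luminescence after 15 min | Measure: % activation versus DMSO and positive controls | Benchmarks: DMSO low control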
# [8] = biological target: Oxysterols receptor LXR-beta (Homo sapiens) (UniProt P55055); assay: nonspecific reporter activation via LXR – cell-based, luminescence, HEK293, H. contortus campaign, counter-screen for hcDAF-12 agonist project, confirmation (AID 743027;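 active = mean percent activation of the reporter above a cutoff set as the average over tested compounds plus their standard deviation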); conditions: HEK293 Gal4-LXR tk-luc reporter, 24 h, at 6.8 µM, active compounds read high, normalized: DMSO 0%, positive control 100%
# Outline: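 Material: HEK293 Gal4-LXR luciferase reporter cells. Dosing: one nominal 6.8 µM dose, 0.68% DMSO. Schedule: one-day compound treatment at 37 °C. Technique: luciferase luminescence read with One-Glo reagent. Measure: % activation. Benchmarks: DMSO low control, positive-control high control. Replicates: triplicate wells per compound.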
# [9] = tested on: Nuclear hormone receptor DAF-12 (Haemonchus contortus); assay: hcDAF-12 luciferase reporter activation, retest – cell-based, luminescence, HEK293, lit1-tk-luc, triplicate, confirmation (AID 743032;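 active = mean activation across triplicate tests above the threshold derived from the earlier primary screen, cut at about 5.5% in these data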;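 also: 0% = DMSO only wells and 100% = 3 µM Δ7-dafachronic acid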); conditions: HEK293 hcDAF-12 lit1-tk-luc reporter, at 6.8 µM, active compounds read high, % of Δ7-dafachronic acid response
# Chain of (Lyso)-N-acylphosphatidylethanolamine lipase (Mus musculus) (Q8VD66 whole entry, looked up): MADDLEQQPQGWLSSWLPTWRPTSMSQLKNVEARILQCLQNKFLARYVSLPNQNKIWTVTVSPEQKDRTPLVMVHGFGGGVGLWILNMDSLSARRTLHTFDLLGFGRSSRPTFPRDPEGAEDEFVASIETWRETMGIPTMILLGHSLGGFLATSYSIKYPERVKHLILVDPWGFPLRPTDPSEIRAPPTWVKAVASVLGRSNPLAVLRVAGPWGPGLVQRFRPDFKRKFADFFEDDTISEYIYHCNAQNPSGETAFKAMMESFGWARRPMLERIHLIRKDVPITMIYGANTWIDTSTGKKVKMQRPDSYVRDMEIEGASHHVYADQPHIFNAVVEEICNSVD
# Chain of COUP transcription factor 2 (Homo sapiens) (P24468 whole entry, looked up): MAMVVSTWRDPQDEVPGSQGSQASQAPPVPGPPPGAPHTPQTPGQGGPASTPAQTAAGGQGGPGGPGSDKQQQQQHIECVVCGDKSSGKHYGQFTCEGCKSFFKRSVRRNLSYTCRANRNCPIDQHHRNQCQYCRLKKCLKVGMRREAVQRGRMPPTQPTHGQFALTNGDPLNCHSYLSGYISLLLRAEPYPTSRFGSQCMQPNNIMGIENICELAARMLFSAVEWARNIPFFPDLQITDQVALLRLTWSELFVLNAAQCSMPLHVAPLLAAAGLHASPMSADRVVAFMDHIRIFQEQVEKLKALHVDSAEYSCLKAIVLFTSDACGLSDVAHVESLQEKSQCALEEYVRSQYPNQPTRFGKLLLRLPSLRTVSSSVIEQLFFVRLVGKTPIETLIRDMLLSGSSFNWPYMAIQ
# Chain of Oxysterols receptor LXR-beta (Homo sapiens) (P55055 whole entry, looked up, the tested form may be a part): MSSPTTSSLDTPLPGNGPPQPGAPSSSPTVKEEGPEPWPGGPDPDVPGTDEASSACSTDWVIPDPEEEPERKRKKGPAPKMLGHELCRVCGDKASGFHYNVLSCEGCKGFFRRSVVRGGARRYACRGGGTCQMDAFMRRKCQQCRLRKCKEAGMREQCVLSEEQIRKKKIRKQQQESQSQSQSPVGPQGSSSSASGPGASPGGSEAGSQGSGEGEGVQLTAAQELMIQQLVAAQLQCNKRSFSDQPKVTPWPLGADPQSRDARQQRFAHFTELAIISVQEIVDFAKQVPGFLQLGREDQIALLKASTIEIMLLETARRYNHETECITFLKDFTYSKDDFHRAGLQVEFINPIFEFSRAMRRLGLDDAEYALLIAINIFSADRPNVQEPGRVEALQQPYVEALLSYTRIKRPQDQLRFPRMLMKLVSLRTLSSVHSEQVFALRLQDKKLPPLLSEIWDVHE
smiles,measurement,setting,value
O=C(COC(=O)c1ccc(O)cc1O)c1ccc2c(c1)OCCO2,inhibition,[1],40.2% (active)
CCN1C(=O)/C(=C2/Sc3ccccc3N2CCCS(=O)(=O)O)SC1=S,inhibition,[1],24.3%
O=C(c1cc(C(=O)N2CCN(c3ccc(F)cc3)CC2)cc([N+](=O)[O-])c1)N1CCN(c2ccc(F)cc2)CC1,inhibition,[2],-2.78%
same,inhibition,[3],46.7% (active)
Cc1nc(C(=O)NCc2ccccc2)sc1C1(C)CC(c2cccnc2)=NO1 (configuration not stated),inhibition,[2],-2.73%
same,inhibition,[3],6.06%
O=C(Nc1ccc(S(=O)(=O)NCC2CCCO2)cc1)c1ccc(F)cc1 (configuration not stated),inhibition,[2],3.93%
same,inhibition,[3],13.8%
CN(c1cccc(NC(=O)c2ccc(CN3CCc4ccccc4C3)cc2)c1)S(C)(=O)=O,inhibition,[2],4.04%
same,inhibition,[3],41.2% (active)
CC(C)c1ccc(CC(=O)N2CCC2(C)C(=O)NS(=O)(=O)c2ccc(C(C)(C)C)cc2)cc1 (configuration not stated),inhibition,[1],68.5% (active)
Cc1ccc(CNC(=O)Nc2nnc([C@H]3C[C@H](O)[C@@H](CO)O3)s2)cc1,inhibition,[2],-1.25%
same,inhibition,[3],11.2%
CCc1ccc(-c2nc(SCC(=O)NC3CCCC3)n[nH]2)cc1,inhibition,[2],-22.9%
same,inhibition,[3],11.9%
Cc1cccc(N2CCN(Cc3nc(C4CC4)no3)CC2)n1,inhibition,[1],-2.12%
CN(CCc1ccccc1)C(=O)c1cccc(NC(=O)Cc2cccc(NC(=O)C3CCCN(C(=O)CCc4ccccc4)C3)c2)c1 (configuration not stated),inhibition,[2],-3.76%
same,inhibition,[3],15.9%
COc1ccc(NC(=O)C2Cc3c(-c4cccc(NC(C)=O)c4)ccnc3O2)cc1OC (configuration not stated),inhibition,[2],-1.35%
same,inhibition,[3],14.6%
NS(=O)(=O)c1ccc(CCNc2nc(C(F)(F)F)nc3ccccc23)cc1,inhibition,[2],-10.4%
same,inhibition,[3],0.16%
CCOC(=O)C1(CCOc2ccccc2)CCN(Cc2cc(OC)cc(OC)c2)CC1,inhibition,[2],6.8%
same,inhibition,[3],9.24%
N#CC(C#N)=CN=c1ccn(Cc2ccc(Cl)cc2Cl)cc1,inhibition,[2],-2.5%
same,inhibition,[3],9.12%
Cc1cc2ccccc2n1CCNC(=O)COc1ccc2ccccc2c1,inhibition,[4],8.77%
same,inhibition,[5],2.99%
same,inhibition,[1],1.54%
COc1cc(/C=C/C(=O)n2cnc3ccccc32)cc(OC)c1OC,inhibition,[2],-14.2%
same,inhibition,[3],16.1%
c1ccc(Cc2ccc(OCCn3ccnc3)cc2)cc1,inhibition,[2],-6.15%
same,inhibition,[3],9.96%
CNS(=O)(=O)c1ccc2c(c1)[nH]c(=S)n2C,inhibition,[4],10.3%
same,inhibition,[5],10.3%
Cc1ccccc1CS(=O)(=O)Cc1ccc(C(=O)Nc2ccc(Cl)cc2)o1,inhibition,[2],-1.58%
same,inhibition,[3],41.5% (active)
Cc1ccc(OCC(=O)Nc2ccc(N3CCN(C(=O)c4ccco4)CC3)cc2)c(C)c1,inhibition,[2],4.51%
same,inhibition,[3],24.3%
Cc1ccc(C(=O)NCC(=O)O)cc1S(=O)(=O)N1CCCCC1,inhibition,[4],2.01%
same,inhibition,[5],5.08%
CCOC(=O)N1CCN(C(=O)C[C@@H]2C(=O)N(CCc3ccc(Cl)cc3)C3=CCCC[C@]32C(=O)OCC)CC1,inhibition,[2],-8.45%
same,inhibition,[3],9.27%
CCC(=O)Nc1ccc(C(=O)CSc2nnc(CNc3ccc(Cl)cc3)o2)cc1OC,inhibition,[2],-6.4%
same,inhibition,[3],17.3%
C/C=C/C=C/C(=O)O,inhibition,[4],3.35%
same,inhibition,[5],6.03%
Cc1ccc(NC(=O)C2CC(=O)N(c3ccc4c(c3)OCCO4)C2)cc1S(=O)(=O)N1CCCCCC1 (configuration not stated),inhibition,[2],-2.18%
same,inhibition,[3],14.1%
CN(C(=O)c1cccc(NC(=O)Cc2cccc([N+](=O)[O-])c2)c1)C1CCCCC1,inhibition,[2],-3.36%
same,inhibition,[3],1.83%
O=C(Nc1ccc(S(=O)(=O)N2CCOCC2)cc1)C1CCN(S(=O)(=O)c2ccc(Cl)cc2)CC1,inhibition,[2],0.86%
same,inhibition,[3],12.2%
Cc1ccccc1OCC(=O)Nc1ccc(N2CCN(C(=O)C(C)C)CC2)c(Cl)c1,inhibition,[2],-4.24%
same,inhibition,[3],10.5%
CCCCn1c(SCc2ncc(-c3ccccc3)o2)nc2cc(S(N)(=O)=O)ccc21,inhibition,[2],6.53%
same,inhibition,[3],14.4%
C=CCn1c(=O)c(C(=O)Nc2ncccc2O)c(O)c2ccccc21,inhibition,[4],-7.93%
same,inhibition,[5],16.6%
Cc1ccc(Nc2nc(CSc3nnc(-c4ccncc4)n3-c3ccccc3C)cs2)cc1,inhibition,[2],-8.65%
same,inhibition,[3],11.9%
NC(N)=N/N=C/c1ccc(OCc2ccc(Cl)cc2Cl)cc1,inhibition,[1],46.2% (active)
CCN(CC)P(=O)(C(NC(=O)OC)C(F)(F)C(F)(F)C(F)(F)C(F)F)N(CC)CC (configuration not stated),inhibition,[2],7.83%
same,inhibition,[3],14.8%
COc1cc(/C=C2/C(=O)NN(c3cccc(Cl)c3)C2=O)cc(Br)c1O,inhibition,[1],38.8% (active)
NS(=O)(=O)c1ccc(CCNC(=O)c2ccc(Cl)c(S(=O)(=O)N3CCCCCC3)c2)cc1,inhibition,[2],5.82%
same,inhibition,[3],39.1% (active)
COc1ccc(OC)c(CNC(=O)Cn2nc(C)c3c(C)n(-c4ccc(C)cc4)nc3c2=O)c1,inhibition,[2],-4.78%
same,inhibition,[3],51.1% (active)
Cc1ccc(-n2nc3c(=O)n(C(C)C(=O)NCc4ccc5c(c4)OCO5)nc(C)c3c2C)cc1 (configuration not stated),inhibition,[2],-6.28%
same,inhibition,[3],11.8%
O=C(O)c1ccc(N/N=C/c2cn(-c3ccccc3)nc2-c2cccs2)cc1,activation,[6],19.1% (active)
same,activation,[7],0.89%
Cc1ccc(C(=O)O/N=C(\N)c2ccccn2)cc1Cl,activation,[8],1.52%
same,activation,[9],4.81%
O=C(O)CN1c2cccc3cccc(c23)S1(=O)=O,activation,[8],-0.29%
same,activation,[9],1.3%
